Data as given in ChEMBL document CHEMBL3244104, “New inhibitors of platelet aggregation. 5'-Phosphate, 5'-phosphorothioate, and 5'-O-sulfamoyl derivatives of 2-substituted adenosine analogues” (J Med Chem, 1978).
Activity calls are given as the source filed them. No cut-off for these calls is given here.

Experiments:
Platelet [1] = assay: Antiplatelet activity in sheep platelet rich plasma assessed as inhibition of serotonin-induced platelet aggregation pretreated for 1 min followed by serotonin addition by photometric analysis; type: functional, cell-free; settings: Ovis aries
Procedure, shortened: (§1)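 Serotonin-induced aggregation in sheep PRP adjusted to 300 000-400 000 platelets/mm³, measured at 37 °C by Born photometry in stirred samples. Inhibitor given 1 min before serotonin, with serotonin final 1.6 μM. Agents dissolved in barbitone-buffered saline, pH 7.4.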

Platelet [2] = assay: Antiplatelet activity in sheep platelet rich plasma assessed as inhibition of ADP-induced platelet aggregation pretreated for 2.5 mins followed by ADP addition by photometric analysis; type: functional, cell-free; settings: Ovis aries
Procedure, shortened: (§2)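 Citrated sheep blood spun 24 min at 140g to give PRP, diluted with platelet-free plasma (1000g, 10 min) to 300 000-400 000 platelets/mm³. Aggregation read photometrically (Born method) at 37 °C in stirred PRP as light transmission or optical density change. Agents dissolved in saline buffered to pH 7.4 with sodium barbitone. ADP added to 0.67 μM.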

[3] = Antiplatelet activity in sheep platelet rich plasma assessed as inhibition of ADP-induced platelet aggregation pretreated for 2.5 mins followed by ADP addition by photometric analysis relative to adenosine; type: functional, Ovis aries
Procedure, shortened: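 Sheep PRP (300 000-400 000 platelets/mm³), 37 °C, stirred, Born photometric read-out. Analogue incubated 2.5 min before ADP (final 0.67 μM). Four doses per analogue. Rate taken as initial slope of the aggregation curve. Potency from log dose vs. percent inhibition plots, expressed relative to adenosine run on each PRP batch. Means of at least four determinations.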

Rattus norvegicus [4] = assay: Toxicity in anesthetized rat assessed as hypotensive potency up to 2.5 umol/kg, iv relative to adenosine; type: organism-based; settings: in vivo
Rattus norvegicus [5] = assay: Cardiotoxicity in anesthetized rat assessed as effect on heart rate up to 2.5 umol/kg, iv; type: toxicity, organism-based; settings: in vivo
Platelet [6] = assay: Antiplatelet activity in sheep platelet rich plasma assessed as inhibition of ADP-induced platelet aggregation at 3.75 uM pretreated for 1 min followed by ADP addition by photometric analysis; settings: Ovis aries
Platelet [7] = assay: Antiplatelet activity in sheep platelet rich plasma assessed as inhibition of serotonin-induced platelet aggregation at 100 uM pretreated for 1 min followed by serotonin addition by photometric analysis; type: functional, cell-free; settings: Ovis aries; procedure, shortened: as §1
Platelet [8] = assay: Antiplatelet activity in sheep platelet rich plasma assessed as inhibition of ADP-induced platelet aggregation up to 300 uM pretreated for 2.5 mins followed by ADP addition by photometric analysis; type: functional, cell-free; settings: Ovis aries; procedure, shortened: as §2
[9] = Stimulation of platelet aggregation in sheep platelet rich plasma at 100 uM pretreated for 1 min followed by ADP addition by photometric analysis; type: ADME, cell-free, Ovis aries; procedure, shortened: as §2
Platelet [10] = assay: Antiplatelet activity in sheep platelet rich plasma assessed as inhibition of serotonin-induced platelet aggregation at 200 uM pretreated for 1 min followed by serotonin addition by photometric analysis; type: functional, cell-free; settings: Ovis aries; procedure, shortened: as §1
Platelet [11] = assay: Antiplatelet activity in sheep platelet rich plasma assessed as inhibition of ADP-induced platelet aggregation at 100 uM pretreated for 1 min followed by ADP addition by photometric analysis; type: functional, cell-free; settings: Ovis aries; procedure, shortened: as §2

SMILES | inhibition (Platelet [1]) | inhibition (Platelet [2]) | fold change (FC) [3] | further results
CNc1nc(Cl)nc2c1ncn2[C@@H]1O[C@H](COP(=O)(O)O)[C@@H](O)[C@H]1O | inactive | Dose-dependent effect | 0.12 | 
CCSc1nc(N)c2ncn([C@@H]3O[C@H](COP(O)(O)=S)[C@@H](O)[C@H]3O)c2n1.N.N | inactive |  | 13.4 | Activity (Rattus norvegicus [4]): < 1%; Activity (Rattus norvegicus [5]): Non-toxic; inhibition (Platelet [6]): Active
CCOc1nc(N)c2ncn([C@@H]3O[C@H](COP(=O)(O)O)[C@@H](O)[C@H]3O)c2n1 | inactive | Dose-dependent effect | 0.103 | 
CSc1nc(N)c2ncn([C@@H]3O[C@H](COP(O)(O)=S)[C@@H](O)[C@H]3O)c2n1.N.N | inactive |  | 4 | Activity (Rattus norvegicus [4]): < 1%; Activity (Rattus norvegicus [5]): Non-toxic
CSc1nc(N)c2ncn([C@@H]3O[C@H](COP(=O)(O)O)[C@@H](O)[C@H]3O)c2n1 | inactive | Dose-dependent effect | 2.41 | Activity (Rattus norvegicus [4]): < 1%; Activity (Rattus norvegicus [5]): Non-toxic
Nc1nc(Cl)nc2c1ncn2[C@@H]1O[C@H](COP(=O)(O)O)[C@@H](O)[C@H]1O | inactive | Dose-dependent effect | 0.12 | 
CNc1nc(N)c2ncn([C@@H]3O[C@H](COP(=O)(O)O)[C@@H](O)[C@H]3O)c2n1 | inactive | Dose-dependent effect | 0.027 | 
N.N.Nc1nc(Cl)nc2c1ncn2[C@@H]1O[C@H](COP(O)(O)=S)[C@@H](O)[C@H]1O | inactive |  | 0.44 | 
Nc1nc(C(F)(F)F)nc2c1ncn2[C@@H]1O[C@H](COP(=O)(O)O)[C@@H](O)[C@H]1O | inactive | Dose-dependent effect | 0.22 | 
CCSc1nc(N)c2ncn([C@@H]3O[C@H](COP(=O)(O)O)[C@@H](O)[C@H]3O)c2n1 | inactive | Dose-dependent effect | 5.2 | Activity (Rattus norvegicus [4]): < 1%; Activity (Rattus norvegicus [5]): Non-toxic; inhibition (Platelet [6]): Active
Nc1ncnc2c1ncn2[C@@H]1O[C@H](CO)[C@@H](O)[C@H]1O |  |  |  | inhibition (Platelet [6]): Active
Nc1nc(Cl)nc2c1ncn2[C@@H]1O[C@H](COS(N)(=O)=O)[C@@H](O)[C@H]1O |  |  |  | inhibition (Platelet [7]): Active; inhibition (Platelet [8]): inactive; Activity [9]: Toxic
Nc1ncnc2c1ncn2[C@@H]1O[C@H](COP(=O)(O)O)[C@@H](O)[C@H]1O [ADENOSINE PHOSPHATE] | inactive | Dose-dependent effect | 0.12 | 
Nc1ncnc2c1ncn2[C@@H]1O[C@H](COP(O)(O)=S)[C@@H](O)[C@H]1O | inactive |  | 0.04 | 
COc1nc(N)c2ncn([C@@H]3O[C@H](COP(=O)(O)O)[C@@H](O)[C@H]3O)c2n1 | inactive | Dose-dependent effect | 0.034 | 
CNc1nc(SC)nc2c1ncn2[C@@H]1O[C@H](COP(=O)(O)O)[C@@H](O)[C@H]1O | inactive | Dose-dependent effect | 0.46 | 
Nc1ncnc2c1ncn2[C@@H]1O[C@H](COS(N)(=O)=O)[C@@H](O)[C@H]1O |  |  |  | inhibition (Platelet [10]): Active; inhibition (Platelet [8]): inactive; Activity [9]: Toxic
CCNc1nc(N)c2ncn([C@@H]3O[C@H](COP(=O)(O)O)[C@@H](O)[C@H]3O)c2n1 | inactive | Dose-dependent effect | 0.027 | 
CSc1nc(N)c2ncn([C@@H]3O[C@H](COS(N)(=O)=O)[C@@H](O)[C@H]3O)c2n1 |  |  |  | inhibition (Platelet [11]): Active; inhibition (Platelet [10]): Active
